PubChem BioAssay
The source made the active and inactive calls.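 The calls were made as follows, unless noted: active = viability at or below 10% of carrier control in both of two separate runs; inconclusive = viability at or below 10% in only one of the two runs; inactive = the rest.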

How the values were obtained:
[1] = reducers of endogenous Her2 protein level, primary screen, SKBR3 breast tumor cells, AlphaScreen, ATP viability (AID 461;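 active = Her2 level under about 52% in both replicate screens, with viability over 70% of control, limit read from the data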;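 as to Her2 level: lower value means less Her2 protein in the cells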;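 as to viability: percent of carrier control wells set as 100% viability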); conditions: 18-24 h, measured here: SKBR3 viability, ATP luminescence, at 10 µM
[2] = target: Receptor tyrosine-protein kinase erbB-2 (Homo sapiens) (UniProt P04626); experiment: as above; conditions: 18-24 h, at 10 µM, stronger effect = lower value
[3] = SK-BR-3 cell growth inhibitors, pilot screen, 24 h, human (AID 572); conditions: SK-BR-3 viability, CellTiter-Glo luminescence, at 10 µM, stronger effect = lower value;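 also: compound exposure lasted between 18 and 24 h rather than exactly 24 h; 100% = carrier-treated control wells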
[4] = HUVEC growth inhibition – cell-based, human, primary screen (AID 575;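 active = viability at or below 30% in both replicate assays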;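 also: 100% = median of untreated cell wells with 0.1% DMSO on each plate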); conditions: HUVEC proliferation, CellTiter-Glo luminescence, 72 h; at 10 µM; stronger effect = lower value
Outline: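 Test system: primary human umbilical vein endothelial cells; medium: endothelial basal medium with 2% FBS plus growth supplements; dosing: 10 µM compound only; times: 72 h treatment at 37 °C; signal: CTG luminescence; read-out: % viability relative to median vehicle-well signal on each plate; control set: vehicle and MePR control wells; plate: 384-well, collagen-coated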

[5] = growth inhibitors of H69AR lung tumor, primary screen, human, duplicate replicates (AID 580;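 active = viability at or under a set limit in both replicates, limit being median viability minus 3 SD, cut at about 48% in these data, passing the limit was not always enough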;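 also: 100% = mean luminescence of untreated wells and 0% = no signal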); conditions: H69AR lung tumor cells viability, ATP luminescence, 72 h; at 10 µM; stronger effect = lower value
[6] = reversal of MRP1-mediated doxorubicin resistance, pilot screen, H69AR cells, doxorubicin co-treatment (AID 601;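 active = viability loss from added drug above about 55%, and viability with drug at most 40%, in both replicates, limit read from the data, passing the limit was not always enough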); conditions: CellTiter-Glo, 72 h, at 10 µM; for differential viability (reversal): stronger effect = higher value
[7] = 384-well plate pilot, post-Golgi transport modulator project, inhibition of yeast transport mutant growth (AID 636; in the data active = inhibition above about 31%); conditions: absorbance 615 nm, about 18 h, stronger effect = higher value
[8] = growth suppression of yeast trafficking mutant, preliminary HTS, modulators of trafficking downstream of Golgi apparatus project, 1536-format plate, OD 615 nm (AID 637; in the data active = inhibition above about 30%); conditions: yeast transport mutant growth, absorbance 615 nm, 18 h; stronger effect = higher value
[9] = H69AR cells + 2 uM doxorubicin, measured here: viability with 2 uM doxorubicin, stronger effect = lower value
[10] = H69AR cells, compound alone cytotoxicity

Chain of Receptor tyrosine-protein kinase erbB-2 (Homo sapiens) (P04626 whole entry, looked up): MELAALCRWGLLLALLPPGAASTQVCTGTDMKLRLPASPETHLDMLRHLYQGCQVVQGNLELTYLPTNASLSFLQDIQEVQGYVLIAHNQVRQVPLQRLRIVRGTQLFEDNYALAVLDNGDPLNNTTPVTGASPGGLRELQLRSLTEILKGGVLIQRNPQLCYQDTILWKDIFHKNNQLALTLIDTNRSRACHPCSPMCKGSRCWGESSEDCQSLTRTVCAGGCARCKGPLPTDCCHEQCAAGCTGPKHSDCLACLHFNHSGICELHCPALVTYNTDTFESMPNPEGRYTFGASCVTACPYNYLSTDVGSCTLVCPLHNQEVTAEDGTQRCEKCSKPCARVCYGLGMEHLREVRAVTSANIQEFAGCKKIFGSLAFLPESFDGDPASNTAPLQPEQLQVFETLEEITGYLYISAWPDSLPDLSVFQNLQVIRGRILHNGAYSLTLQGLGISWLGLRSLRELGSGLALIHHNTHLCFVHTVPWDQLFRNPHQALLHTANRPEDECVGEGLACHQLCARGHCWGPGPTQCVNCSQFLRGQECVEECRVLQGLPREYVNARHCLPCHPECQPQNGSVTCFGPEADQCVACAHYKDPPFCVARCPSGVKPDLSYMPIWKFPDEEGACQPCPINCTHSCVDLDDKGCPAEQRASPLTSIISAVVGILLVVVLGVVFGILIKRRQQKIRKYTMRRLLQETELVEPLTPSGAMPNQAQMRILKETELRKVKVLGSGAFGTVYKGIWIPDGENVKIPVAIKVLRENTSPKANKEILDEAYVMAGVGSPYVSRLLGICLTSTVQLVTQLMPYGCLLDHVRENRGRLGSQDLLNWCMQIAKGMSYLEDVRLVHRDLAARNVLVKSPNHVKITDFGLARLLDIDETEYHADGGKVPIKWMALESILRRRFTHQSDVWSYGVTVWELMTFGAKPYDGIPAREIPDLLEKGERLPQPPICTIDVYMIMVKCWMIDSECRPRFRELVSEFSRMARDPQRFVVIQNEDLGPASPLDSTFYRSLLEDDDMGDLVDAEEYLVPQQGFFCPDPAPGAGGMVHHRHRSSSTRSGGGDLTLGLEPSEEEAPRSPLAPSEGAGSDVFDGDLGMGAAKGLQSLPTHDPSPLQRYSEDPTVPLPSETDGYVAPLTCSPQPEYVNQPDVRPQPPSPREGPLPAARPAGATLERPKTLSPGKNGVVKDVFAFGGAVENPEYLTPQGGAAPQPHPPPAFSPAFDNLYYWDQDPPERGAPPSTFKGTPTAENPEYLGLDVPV

Row | SMILES | viability [1] [%] | Her2 level [2] | viability [3] | viability [4] | viability [5] | differential viability (reversal) ([6]; H69AR cells + 2 uM doxorubicin) | viability [6, 9] [%] | viability [6, 10] [%] | inhibition [7] | inhibition [8]
1 | CN(C)CCN1C(=O)c2oc3ccc(Cl)cc3c(=O)c2C1c1cccc(Br)c1 (stereo not given) | 102 | 72.5% (inactive) | 102% (inactive) | 87.9% (inactive) | 77.1% (inactive) | 2.96% (inactive) | 74.2 | 77.1 | -1.17% (inactive) | -5.5% (inactive)
2 | CCn1c(SCC(=O)c2ccc(F)cc2)nnc1-c1ccoc1C | 104 | 97.5% (inactive) | 104% (inactive) | 104% (inactive) | 106% (inactive) | 19.3% (inactive) | 86.9 | 106 | -6.1% (inactive) | -0.95% (inactive)
3 | Cc1ccc(Cn2c(NCCc3ccccc3)nc3c2c(=O)n(C)c(=O)n3C)cc1 | 82.5 | 75% (inactive) | 82.5% (inactive) | 73.5% (inactive) | 91.9% (inactive) | 3.77% (inactive) | 88.1 | 91.9 | -10% (inactive) | -2.7% (inactive)
4 | CC(C)C(NC(=O)c1ccccc1NC(=O)c1ccco1)C(=O)O (stereo not given) | 114 | 77.5% (inactive) | 114% (inactive) | 94.8% (inactive) | 91.6% (inactive) | 2.44% (inactive) | 89.1 | 91.6 | -8.24% (inactive) | 6.98% (inactive)
5 | O=C(c1ccco1)N1CCN(c2cccc(Cl)c2)CC1 | 101 | 103% (inactive) | 101% (inactive) | 88.1% (inactive) | 97.9% (inactive) | 5.25% (inactive) | 92.7 | 97.9 | -0.93% (inactive) | -9.68% (inactive)
6 | O=C(Nc1cccc2ccccc12)c1cnccn1 | 82 | 88.5% (inactive) | 82% (inactive) | 92.3% (inactive) | 95% (inactive) | 12.5% (inactive) | 82.5 | 95 | -7.53% (inactive) | -1.59% (inactive)
7 | Cc1ccc(NC(=O)CNc2cccc(C)c2C)c(C)c1 | 106 | 86.5% (inactive) | 106% (inactive) | 98.3% (inactive) | 79.2% (inactive) | 10.1% (inactive) | 69 | 79.2 | -0.53% (inactive) | -1.45% (inactive)
8 | CCN(CC)C(=O)C1CCCN(Cc2ccc(N(C)C)cc2)C1 (stereo not given) | 90.5 | 96.5% (inactive) | 90.5% (inactive) | 100% (inactive) | 89.5% (inactive) | -3.46% (inactive) | 93 | 89.5 | -1.82% (inactive) | -4.75% (inactive)
9 | COc1ccc(Br)cc1S(=O)(=O)N1CC(C)OC(C)C1 (stereo not given) | 90.5 | 100% (inactive) | 90.5% (inactive) | 95.6% (inactive) | 91.3% (inactive) | -4.83% (inactive) | 96.2 | 91.3 | 1.73% (inactive) | -6.35% (inactive)
10 | CCN(CC)C(=O)Cn1c(=O)n(Cc2ccccc2Cl)c2c1c(=O)n(C)c(=O)n2C | 98 | 100% (inactive) | 98% (inactive) | 98.6% (inactive) | 93.7% (inactive) | 4.23% (inactive) | 89.5 | 93.7 | -0.93% (inactive) | -4.13% (inactive)
11 | CC(=O)c1ccc(NS(=O)(=O)c2ccccc2)cc1 | 95 | 137% (inactive) | 95% (inactive) | 91.5% (inactive) | 98.6% (inactive) | 7.02% (inactive) | 91.6 | 98.6 | 4.42% (inactive) | 5.33% (inactive)
12 | CC(=O)N1C(=O)C2(C(C#N)=C(N)Oc3cc(C)oc(=O)c32)c2ccccc21 (stereo not given) | 95.5 | 112% (inactive) | 95.5% (inactive) | 95.9% (inactive) | 88.1% (inactive) | 7.52% (inactive) | 80.6 | 88.1 | 1.84% (inactive) | -2.91% (inactive)
13 | COC(=O)c1[nH]c2cc(OC)ccc2c1NC(=O)CCN1CCCCC1 | 85 | 114% (inactive) | 85% (inactive) | 116% (inactive) | 98.2% (inactive) | 2.35% (inactive) | 95.8 | 98.2 | -1.97% (inactive) | -4.43% (inactive)
14 | CCCNS(=O)(=O)c1ccc(C(=O)NCC2CCCO2)cc1 (stereo not given) | 96.5 | 74.5% (inactive) | 96.5% (inactive) | 106% (inactive) | 95.1% (inactive) | -1.32% (inactive) | 96.4 | 95.1 | -3.56% (inactive) | 0.16% (inactive)
15 | CC(C)Cn1c(=O)c(C(=O)Nc2ccccc2S(N)(=O)=O)c(O)c2ccccc21 | 118 | 91.5% (inactive) | 118% (inactive) | 62.9% (inactive) | 16.1% (active) | -11.4% (inactive) | 27.5 | 16.1 | 10.3% (inactive) | 8.67% (inactive)
